Experiments:
[1] = biological target: GABA-A receptor; anion channel; assay: Displacement of [3H]flunitrazepam from diazepam-sensitive GABA-A benzodiazepine receptor of rat cortical membrane
Method in brief: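 Washed rat cerebral cortex membranes (adult male Sprague-Dawley) in Tris-citrate pH 7.4 with NaCl. [3H]flunitrazepam at about 1 nM final, 2 h at 4 °C, then filtration. Six to eight inhibitor concentrations were used; IC50 came from a sigmoid fit. Three determinations, mean ± SEM.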

[2] = biological target: GABA-A receptor; anion channel; assay: […] from diazepam-insensitive GABA-A benzodiazepine receptor of rat cerebellar membrane
[3] = Ratio between diazepam-insensitive (DI) site / diazepam-sensitive (DS) site
Method in brief: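 Rat cerebellar membranes washed five times in 50 mM Tris-citrate pH 7.8 with NaCl. [3H]Ro 15-4513 at about 2 nM final, 60 min at 0–4 °C, then filtration. DS+DI binding was defined by Ro 15-1788 (10 μM) displacement and DI binding as the diazepam (10 μM)-insensitive part. 0.1 nM–1 μM inhibitor; Cheng-Prusoff Ki; duplicate assays, three experiments. Ratio is Ki DI/DS.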

[4] = biological target: GABA-A receptor; anion channel; assay: […] from diazepam-sensitive GABA-A benzodiazepine receptor of rat cerebellar membrane

## C=CCN1Cc2c(C(=O)OCC)ncn2-c2ccccc2C1=O
[1]
  IC50: 157 nM

## Cc1nnc(-c2ncn3c2CN(Cc2ccccc2)C(=O)c2ccccc2-3)o1
[2]
  IC50: > 10000 nM
[1]
  IC50: > 1000 nM

## Cc1noc(-c2ncn3c2CN(Cc2ccccc2)C(=O)c2cc(Cl)ccc2-3)n1
[1]
  IC50: 338 nM
[3]
  Ratio: 1.3

## CCOC(=O)Nc1ncn2c1CN(C)C(=O)c1ccccc1-2
[1]
  IC50: > 1000 nM

## CCOC(=O)c1ncn2c1CN(Cc1ccccc1)C(=O)c1ccccc1-2
[1]
  IC50: 9.3 nM
[3]
  Ratio: 75

## CCOC(=O)c1ncn2c1CN(C)C(=O)c1ccccc1-2
[3]
  Ratio: 165

## CCOC(=O)c1ncn2c1CN(CCc1ccccc1)C(=O)c1ccccc1-2
[1]
  IC50: 340 nM

## CCOC(=O)c1ncn2c1CN(Cc1ccccc1)C(=O)c1c(Cl)cccc1-2
[1]
  IC50: 2.4 nM
[3]
  Ratio: 51

## CCCN1Cc2c(C(=O)OCC)ncn2-c2ccccc2C1=O
[1]
  IC50: 238 nM

## CN1Cc2c(NC=O)ncn2-c2ccccc2C1=O
[1]
  IC50: > 1000 nM

## Cc1noc(-c2ncn3c2CN(Cc2ccccc2)C(=O)c2c(Cl)cccc2-3)n1
[1]
  IC50: 15.3 nM
[3]
  Ratio: 101

## CCOC(=O)c1ncn2c1CN(Cc1ccc(OC)cc1OC)C(=O)c1ccccc1-2
[4]
  Ki: 5.4 nM
[2]
  Ki: 127 nM
[1]
  IC50: 23.2 nM
[3]
  Ratio: 24

## CCOC(=O)c1ncn2c1CNC(=O)c1ccccc1-2
[1]
  IC50: 164 nM

## CN1Cc2c(N=C=S)ncn2-c2ccccc2C1=O
[1]
  IC50: 739 nM

## COC(=O)Nc1ncn2c1CN(C)C(=O)c1ccccc1-2
[1]
  IC50: > 1000 nM

## CN1Cc2c(C3=NCCO3)ncn2-c2ccccc2C1=O
[1]
  IC50: 687 nM

## Cc1noc(-c2ncn3c2CN(Cc2ccccc2)C(=O)c2ccccc2-3)n1
[2]
  IC50: > 10000 nM
[1]
  IC50: 34.3 nM

## CCOC(=O)c1ncn2c1CN(c1ccc(OC)cc1)C(=O)c1ccccc1-2
[1]
  IC50: > 1000 nM

## CCOC(=O)c1ncn2c1CN(Cc1ccccc1)C(=O)c1cc(Cl)ccc1-2
[2]
  Ki: 1.4 nM
[1]
  IC50: 37.8 nM
[3]
  Ratio: 0.8

## CCOC(=O)c1ncn2c1CN(C)C(=O)c1c(Cl)cccc1-2
[3]
  Ratio: 100

## Cc1ccc(S(=O)(=O)c2ncn3c2CN(C)C(=O)c2ccccc2-3)cc1
[1]
  IC50: > 1000 nM

## CCOC(=O)c1ncn2c1CN(c1ccccc1)C(=O)c1ccccc1-2
[1]
  IC50: > 1000 nM

## CC(=O)Nc1ncn2c1CN(C)C(=O)c1ccccc1-2
[1]
  IC50: > 1000 nM

From ChEMBL document CHEMBL1127087, “Synthesis and structure-activity relationships of 3,5-disubstituted 4,5-dihydro-6H-imidazo[1,5-a][1,4]benzodiazepin-6-ones at diazepam-sensitive and diazepam-insensitive benzodiazepine receptors” (J Med Chem, 1993)
